According to PubChem BioAssay:
Records with an inconclusive call do not appear.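 The calls were made as follows, unless noted: active = cell viability at or below a set limit in both duplicate runs, the limit being the all-compound median minus 4 SD (cut at about 23% in these data, passing the limit was not always enough); inconclusive = no clear call, values can overlap the other calls; inactive = the rest.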

What was measured:
[1] = OD615 S. cerevisiae growth inhibition, permissive medium, pilot counter-assay, permissive growth control for S. cerevisiae lifespan shortening project (AID 705;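 active = growth inhibition above 25% in both replicates, a cutoff set 3 SD above the mean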); settings: OD615, 24 h, at 10 µM, active compounds read high
How it was run: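 Test system: Saccharomyces cerevisiae strain carrying genetically modified DeaD replicative-lifespan system; buffer or medium: SC raffinose/galactose permissive medium; dosing: one dose 10 µM, DMSO 0.25% final; times: 24 h exposure, 30 °C; measured by: OD at 615 nm; read-out basis: growth inhibition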

[2] = Restrictive medium S. cerevisiae growth inhibition, OD615, pilot screen of yeast lifespan reduction project, restrictive growth control (AID 706;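 active = growth inhibition above a set limit, 3 SD over mean compound inhibition, in both replicates, cut at about 43% in these data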;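 also: modified DeaD lifespan yeast strain shifted to restrictive glucose medium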); settings: OD615, 48 h, at 10 µM, active compounds read high
How it was run: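 material = engineered S. cerevisiae DeaD strain | buffer or medium = glucose-based CSMM-D restrictive medium | dosing = one concentration, 10 µM final, 0.25% DMSO | schedule = 4 h pre-growth plus 48 h compound exposure, 30 °C | detection = OD615 absorbance reading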

[3] = viability gain of MRP-1-high H69AR cells under doxorubicin, pilot screen, MRP-1 activator project, CellTiter-Glo, duplicate (AID 807;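 active = viability increase at or above a cutoff of the median across tested compounds plus 3 SD, cut at about 8.5% in these data, passing the limit was not always enough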;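 also: compound pretreatment 18-22 h then 72 h combined with doxorubicin; 0% = doxorubicin alone and 100% = vehicle without doxorubicin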); settings: H69AR viability with doxorubicin, CellTiter-Glo luminescence; at 10 µM; active compounds read high
[4] = growth suppression of beta-catenin knockout HCT116, pilot screen, human colon tumor cells (AID 823); settings: CellTiter-Glo, 60 h, at 10 µM, active compounds read low;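 also: 0% = wells killed by 20 µM Hyamine and 100% = untreated DMSO cell wells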
[5] = growth suppression of PTEN-deleted HCT116, pilot screen, cell-based, HCT116 clonal line, CellTiter-Glo (AID 824;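 active = viability at or below 27.92% in each of two runs, the all-compound median minus 4 SD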;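 also: 0% = 20 µM Hyamine control and 100% = vehicle cell control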); settings: 60 h, at 10 µM, active compounds read low
[6] = inhibitors of the yeast RAM network, pilot screen, dse1pr::URA3 reporter, 5-FOA selection (AID 869;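 active = inhibition over a set limit, the all-compound mean plus 3 SD, in both replicate runs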;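 also: 0% = DMSO wells with no growth and 100% = 10 µM 1-NA-PP1 with full growth; RAM network block rescues cells from 5-FOA so hits raise OD615 growth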); settings: S. cerevisiae dse1pr::URA3 5-FOA growth, OD615, 2 d; at 10 µM; active compounds read high; strain carries analog-sensitive mutant Cbk1 kinase
[7] = RAM signaling pathway blockade in yeast – S. cerevisiae, Pdr1DBD-CYC8 efflux-inhibited sensitized strain, primary screen (AID 1298;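 active = RAM network inhibition above 8.4% in each of two replicates, 3 SD over the compound average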;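 also: 0% = DMSO untreated cells without growth and 100% = 10 µM 1-NA-PP1 full growth; higher means more yeast growth rescued from 5-FOA killing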); settings: S. cerevisiae cbk1-as DSE1-URA3 strain, 5-FOA growth OD615, 2 d; at 50 µM; active compounds read high

Cc1c(C)n(CC(O)CN2CCCCCC2)c2ccccc12 (configuration not stated)
inactive: growth inhibition [1] -14.9% | growth inhibition [2] -19.6% | viability increase [3] -4.25% | viability [4] 79.6% | viability [5] 81% | inhibition [6] 2.44% | RAM network inhibition [7] 1.09%

CCOC(=O)c1ccc(N2C(=O)CC(SCC(N)C(=O)OCC)C2=O)cc1 (configuration not stated)
inactive: growth inhibition [1] -4.09% | growth inhibition [2] -7.37% | viability increase [3] -2.49% | viability [4] 102% | viability [5] 85.6% | inhibition [6] 1.47% | RAM network inhibition [7] 3.7%

Cc1cccc(NC(=O)c2ccc(S(=O)(=O)N3CCCCC3)cc2)n1
inactive: growth inhibition [1] -8.26% | growth inhibition [2] -4% | viability increase [3] 1.43% | viability [4] 94.5% | viability [5] 87% | inhibition [6] -0.09% | RAM network inhibition [7] 0.16%

COc1ccc(CNC(=O)C2CCN(S(=O)(=O)c3cccc4cccnc34)CC2)cc1
inactive: growth inhibition [1] -9.14% | growth inhibition [2] 3.15% | viability increase [3] 0.11% | viability [4] 99.9% | viability [5] 92.2% | inhibition [6] 2.6% | RAM network inhibition [7] 2.66%

Cc1sc2nc3ccc(N4CCCC4)nn3c(=O)c2c1C
inactive: growth inhibition [1] -0.905% | growth inhibition [2] 18.9% | viability increase [3] -2.12% | viability [4] 70.1% | viability [5] 75% | inhibition [6] 0.845% | RAM network inhibition [7] 2.93%

O=C(C1CCCN(c2nnc(-n3cccc3)s2)C1)N1CCN(c2ccccc2)CC1 (configuration not stated)
inactive: growth inhibition [1] -4% | growth inhibition [2] -4.55% | viability increase [3] -1.11% | viability [4] 88.9% | viability [5] 86.5% | inhibition [6] 0.485% | RAM network inhibition [7] 1.12%

COCCNC(=O)CS(=O)Cc1nc(-c2ccc(Cl)cc2)oc1C (configuration not stated)
inactive: growth inhibition [1] -6.59% | growth inhibition [2] -1.85% | viability increase [3] -0.72% | viability [4] 94.7% | viability [5] 95.1% | inhibition [6] 3.21% | RAM network inhibition [7] 0.65%

CCOC(=O)c1ccc(CSc2n[nH]c(C)n2)o1
inactive: growth inhibition [1] -3.09% | growth inhibition [2] -7.67% | viability increase [3] -2.58% | viability [4] 97.7% | viability [5] 96.7% | inhibition [6] -1.18% | RAM network inhibition [7] 1.95%

CCCOC(=O)C1=C(C)NC2=C(C(=O)C(C(=O)OC)C(C)C2)C1c1ccc(N(CC)CC)cc1 (configuration not stated)
inactive: growth inhibition [1] -10.6% | growth inhibition [2] -19.6% | viability increase [3] -3.23% | viability [4] 65.7% | viability [5] 56.8% | inhibition [6] 1.56% | RAM network inhibition [7] 1.46%

Cn1c(=O)c2c(nc(SCCN3CCOCC3)n2Cc2ccc(Cl)cc2)n(C)c1=O
inactive: growth inhibition [1] -5.34% | growth inhibition [2] 16.6% | viability increase [3] -3.32% | viability [4] 87.8% | viability [5] 84.1% | inhibition [6] 2.31% | RAM network inhibition [7] -0.47%

c1ccc(N2CCOCC2)c(Nc2nc3ccccc3n3cnnc23)c1
inactive: growth inhibition [1] -8.77% | growth inhibition [2] -1.25% | viability increase [3] -2.57% | viability [4] 66.3% | viability [5] 49.1% | inhibition [6] 1.02% | RAM network inhibition [7] 9.05%

NC(=O)c1ccsc1NC(=O)C1CCCCC1
inactive: growth inhibition [1] -3.66% | growth inhibition [2] -5.7% | viability increase [3] -0.9% | viability [4] 102% | viability [5] 101% | inhibition [6] 0.965% | RAM network inhibition [7] 0.22%

CC1(C)CC(n2c(NCCO)nc3c(c2=O)C2(CCCC2)Cc2ccccc2-3)CCO1 (configuration not stated)
inactive: growth inhibition [1] 11.7% | growth inhibition [2] 2.4% | viability increase [3] -6.73% | viability [4] 96.2% | viability [5] 93.4% | inhibition [6] 0.65% | RAM network inhibition [7] 7.43%

Cc1nn(C)cc1CN(C)C(=O)c1sc2cccc(Cl)c2c1Cl
inactive: growth inhibition [1] -4.77% | growth inhibition [2] 5.83% | viability increase [3] 0.61% | viability [4] 84.1% | viability [5] 82.1% | inhibition [6] -0.12% | RAM network inhibition [7] 3.58%

COc1ccccc1OCC(=O)NC1CCCCCC1
inactive: growth inhibition [1] -5.33% | growth inhibition [2] -8.23% | viability increase [3] -0.27% | viability [4] 96.3% | viability [5] 88.8% | inhibition [6] -0.49% | RAM network inhibition [7] 0.78%

Cc1ccc(O)c(-c2cc(C(F)(F)C(F)F)nc(-c3ccccc3)n2)c1
inactive: growth inhibition [1] -21.9% | growth inhibition [2] -10.4% | viability increase [3] -5.33% | viability [4] 66.7% | viability [5] 73% | inhibition [6] 2.58% | RAM network inhibition [7] 7.06%

COc1cc(C(=O)N2CCN(C(=O)c3ccco3)CC2)cc(OC)c1OC
inactive: growth inhibition [1] -7.33% | growth inhibition [2] -2.3% | viability increase [3] -0.58% | viability [4] 100% | viability [5] 97.5% | inhibition [6] 0.16% | RAM network inhibition [7] 6.85%

CC(C)Sc1nc2c(c(=O)n1C)SC(C)C2 (configuration not stated)
inactive: growth inhibition [1] -7.53% | growth inhibition [2] 2.86% | viability increase [3] -1.28% | viability [4] 106% | viability [5] 99.5% | inhibition [6] 1.61% | RAM network inhibition [7] 5.77%

Cc1cc(C)c2c(=O)[nH]c(SCC(=O)N3CCCCC3)nc2n1
inactive: growth inhibition [1] -12.1% | growth inhibition [2] -6.02% | viability increase [3] -0.84% | viability [4] 93.1% | viability [5] 101% | inhibition [6] 0.535% | RAM network inhibition [7] 2.3%

CCOc1ccc2nc(N3CCCC(C(=O)NCCCN4CCOCC4)C3)sc2c1 (configuration not stated)
inactive: growth inhibition [1] -10.1% | growth inhibition [2] -15.6% | viability increase [3] -2.55% | viability [4] 86.3% | viability [5] 92.8% | inhibition [6] 1.36% | RAM network inhibition [7] 0.52%

Cc1ccc(S(=O)(=O)N2C3C=CC(C3)C2C(=O)O)cc1 (configuration not stated)
inactive: growth inhibition [1] 3.23% | growth inhibition [2] -3.31% | viability increase [3] -0.3% | viability [4] 94.3% | viability [5] 99.9% | inhibition [6] 0.08% | RAM network inhibition [7] 1.2%

O=C(CSc1ncccn1)NCCc1ccccc1
inactive: growth inhibition [1] -4.5% | growth inhibition [2] 2.61% | viability increase [3] -1.26% | viability [4] 96% | viability [5] 97.2% | inhibition [6] 2.3% | RAM network inhibition [7] 2.5%

COC(=O)c1sccc1NC(=O)c1ccc(Br)o1
inactive: growth inhibition [1] 12.1% | growth inhibition [2] 11.3% | viability increase [3] -6.77% | viability [4] 78.5% | viability [5] 72.2% | inhibition [6] 2.2% | RAM network inhibition [7] 7.41%

O=C1CCC(C(=O)N(c2ccccc2)C2(C(=O)NC3CCCCC3)CCCCC2)N1 (configuration not stated)
inactive: growth inhibition [1] 1.54% | growth inhibition [2] 2.4% | viability increase [3] -0.07% | viability [4] 94.3% | viability [5] 97.2% | inhibition [6] 0.505% | RAM network inhibition [7] 1.6%

O=C(NCCO)c1ccc(-c2nnc(N3CCOCC3)c3ccccc23)cc1
inactive: growth inhibition [1] -8.54% | growth inhibition [2] -14.4% | viability increase [3] 0.15% | viability [4] 89.1% | viability [5] 89.6% | inhibition [6] 0.425% | RAM network inhibition [7] 3.24%

CC(C)CC(NS(=O)(=O)c1ccc2c(c1)oc(=O)n2C)C(=O)NC1CCCc2ccccc21 (configuration not stated)
inactive: growth inhibition [1] 0.005% | growth inhibition [2] -5.15% | viability increase [3] -6.23% | viability [4] 76.8% | viability [5] 71.8% | inhibition [6] 1.38% | RAM network inhibition [7] 6.99%

N#CCCN1CCN(S(=O)(=O)c2ccc(S(=O)(=O)N3CCCCCC3)cc2)CC1
inactive: growth inhibition [1] 1.57% | growth inhibition [2] -16.9% | viability increase [3] -2.09% | viability [4] 97.4% | viability [5] 94.3% | inhibition [6] 0.525% | RAM network inhibition [7] 11.9%

CCCCn1c(CNC(=O)CC)nc2ccccc21
inactive: growth inhibition [1] -4.54% | growth inhibition [2] -9.44% | viability increase [3] -2.1% | viability [4] 103% | viability [5] 102% | inhibition [6] 0.825% | RAM network inhibition [7] 1.89%

COC(=O)c1cn(C(C)C(=O)NCc2ccco2)c2ccccc12 (configuration not stated)
inactive: growth inhibition [1] -16.9% | growth inhibition [2] -23.6% | viability increase [3] -0.53% | viability [4] 102% | viability [5] 102% | inhibition [6] 1.68% | RAM network inhibition [7] 2.95%

C=CCNc1ncnc2c1cnn2-c1cccc(C)c1
inactive: growth inhibition [1] 8.9% | growth inhibition [2] 1.8% | viability increase [3] -1.03% | viability [4] 101% | viability [5] 98.5% | inhibition [6] 3.21% | RAM network inhibition [7] 0.06%

Cc1ccsc1-c1nc(CSCC(=O)N2CCN(c3ccccc3)CC2)c(C)o1
inactive: growth inhibition [1] -4.56% | growth inhibition [2] 26.6% | viability increase [3] -3.18% | viability [4] 61.6% | viability [5] 65.6% | inhibition [6] 0.75% | RAM network inhibition [7] 7.89%

COC(=O)C1(C)NC(=O)c2ccccc2N1 (configuration not stated)
inactive: growth inhibition [1] -6.57% | growth inhibition [2] -7.71% | viability increase [3] -0.86% | viability [4] 102% | viability [5] 99.2% | inhibition [6] 0.47% | RAM network inhibition [7] 5.23%

Cc1ccc(NC(=O)CSc2nnc(Cn3c(=O)sc4ccccc43)n2C)cc1Cl
inactive: growth inhibition [1] -1.48% | growth inhibition [2] -18.1% | viability increase [3] -4.78% | viability [4] 92.3% | viability [5] 86.6% | inhibition [6] 1.81% | RAM network inhibition [7] 4.65%

Cc1ccc(-c2nc(CS(=O)(=O)CC(=O)N3CCc4ccccc4C3)c(C)o2)cc1
inactive: growth inhibition [1] -3.42% | growth inhibition [2] -1.55% | viability increase [3] -2.25% | viability [4] 67.4% | viability [5] 68.9% | inhibition [6] 0.555% | RAM network inhibition [7] 7.91%

CCN(CC)CCCNC(=O)Cn1ncc2c(=O)oc3ccc(C)cc3c21
inactive: growth inhibition [1] -23.9% | growth inhibition [2] -25.6% | viability increase [3] -1.87% | viability [4] 101% | viability [5] 92.3% | inhibition [6] 2.04% | RAM network inhibition [7] 5.92%

O=C(Nc1scc(-c2cccs2)c1C(=O)O)c1cccs1
inactive: growth inhibition [1] -11.8% | growth inhibition [2] -9.07% | viability increase [3] 3.64% | viability [4] 103% | viability [5] 105% | inhibition [6] 1.41% | RAM network inhibition [7] 0.42%
